Measured values as given in ChEMBL document CHEMBL1144382, “Discovery and optimisation of potent, selective, ethanolamine inhibitors of bacterial phenylalanyl tRNA synthetase” (Bioorg Med Chem Lett, 2005).

Key:
[1] = biological target: T1, Phenylalanine--tRNA ligase alpha subunit (Staphylococcus aureus, UniProt P68849); assay: Inhibitory concentration against Staphylococcus aureus Phenylalanyl-tRNA synthetase
T1 sequence (P68849 whole entry): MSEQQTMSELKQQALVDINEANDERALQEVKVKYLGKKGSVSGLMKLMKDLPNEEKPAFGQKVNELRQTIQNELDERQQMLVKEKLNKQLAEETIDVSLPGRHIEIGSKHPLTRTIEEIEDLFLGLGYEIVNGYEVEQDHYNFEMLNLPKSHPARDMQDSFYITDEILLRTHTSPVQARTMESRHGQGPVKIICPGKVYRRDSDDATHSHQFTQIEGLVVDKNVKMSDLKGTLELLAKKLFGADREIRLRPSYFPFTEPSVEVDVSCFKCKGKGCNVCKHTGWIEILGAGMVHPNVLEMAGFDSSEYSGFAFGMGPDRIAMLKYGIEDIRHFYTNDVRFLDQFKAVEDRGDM
Method in brief: (§1)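 Recombinant bacterial FRS (S. aureus WCUH29 enzyme cloned and overexpressed in E. coli; S. pneumoniae and H. influenzae enzymes overexpressed and purified the same way). IC50 from the full aminoacylation reaction with SPA read-out. Phenylalanine was held at the Km of each enzyme.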

[2] = biological target: T2, Phenylalanine--tRNA ligase alpha subunit (Streptococcus pneumoniae serotype 4 (strain ATCC BAA-334 / TIGR4), UniProt Q97S36); assay: Inhibitory concentration against Streptococcus pneumoniae Phenylalanyl-tRNA synthetase; method in brief: as §1
T2 sequence (Q97S36 whole entry): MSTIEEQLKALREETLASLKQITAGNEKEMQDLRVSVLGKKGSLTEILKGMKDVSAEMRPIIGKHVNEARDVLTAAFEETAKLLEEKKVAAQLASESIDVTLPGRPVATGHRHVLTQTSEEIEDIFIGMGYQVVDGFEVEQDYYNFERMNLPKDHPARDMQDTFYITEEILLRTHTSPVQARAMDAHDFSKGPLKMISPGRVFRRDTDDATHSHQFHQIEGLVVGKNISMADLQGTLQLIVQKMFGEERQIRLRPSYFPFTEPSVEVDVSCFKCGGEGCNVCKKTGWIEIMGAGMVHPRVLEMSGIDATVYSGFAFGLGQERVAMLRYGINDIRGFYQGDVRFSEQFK

[3] = biological target: T3, Phenylalanine--tRNA ligase alpha subunit (Haemophilus influenzae (strain ATCC 51907 / DSM 11121 / KW20 / Rd), UniProt P43819); assay: Inhibitory concentration against Haemophilus influenzae Phenylalanyl-tRNA synthetase; method in brief: as §1
T3 sequence (P43819 whole entry): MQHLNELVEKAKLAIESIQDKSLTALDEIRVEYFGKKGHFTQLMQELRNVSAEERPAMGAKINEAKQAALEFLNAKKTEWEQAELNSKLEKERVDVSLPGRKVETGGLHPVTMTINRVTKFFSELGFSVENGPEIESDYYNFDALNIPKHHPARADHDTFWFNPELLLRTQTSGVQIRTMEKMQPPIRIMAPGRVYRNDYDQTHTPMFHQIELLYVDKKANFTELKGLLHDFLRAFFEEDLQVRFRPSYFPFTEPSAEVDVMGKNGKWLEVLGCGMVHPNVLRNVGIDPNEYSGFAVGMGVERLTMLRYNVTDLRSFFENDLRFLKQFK

[4] = biological target: T4, Phenylalanine--tRNA ligase, mitochondrial (Rattus norvegicus, UniProt Q6AYQ3); assay: Inhibitory concentration against Phenylalanyl-tRNA synthetase from rat liver
T4 sequence (Q6AYQ3 whole entry): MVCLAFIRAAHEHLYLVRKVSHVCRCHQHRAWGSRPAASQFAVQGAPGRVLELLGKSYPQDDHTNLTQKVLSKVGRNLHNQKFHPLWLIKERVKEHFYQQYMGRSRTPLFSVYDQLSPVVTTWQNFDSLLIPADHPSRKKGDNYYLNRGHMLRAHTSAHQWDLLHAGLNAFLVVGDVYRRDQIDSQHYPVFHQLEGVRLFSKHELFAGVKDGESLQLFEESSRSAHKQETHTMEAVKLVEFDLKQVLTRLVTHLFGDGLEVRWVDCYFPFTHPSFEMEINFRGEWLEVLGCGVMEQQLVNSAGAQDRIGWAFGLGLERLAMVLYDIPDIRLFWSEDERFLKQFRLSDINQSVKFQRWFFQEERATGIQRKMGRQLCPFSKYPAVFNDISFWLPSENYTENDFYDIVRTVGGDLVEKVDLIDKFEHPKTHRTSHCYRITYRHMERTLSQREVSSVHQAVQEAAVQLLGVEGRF
Method in brief: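 Mammalian FRS isolated from rat liver; IC50 determined to assess selectivity against the bacterial enzyme.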

[5] = biological target: T1, Phenylalanine--tRNA ligase alpha subunit; assay: Inhibitory concentration against […] Phenylalanyl-tRNA synthetase
Method in brief: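 Recombinant S. aureus WCUH29 FRS, cloned and overexpressed in E. coli, then purified. IC50 measured in the full aminoacylation reaction with SPA readout. Phenylalanine set at the enzyme's Km.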

[6] = biological target: T3, Phenylalanine--tRNA ligase alpha subunit; assay: Inhibitory concentration against Haemophilus influenzae Phenylalanyl-tRNA synthetase; NI=no inhibition at 300 nM
Method in brief: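 Recombinant FRS from the named species, overexpressed in E. coli and purified. IC50 measured in the full aminoacylation reaction with SPA readout. Phenylalanine set at the Km of each enzyme.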

Compound | IC50 [1] [nM] | also measured
OCCOc1ccccc1CNC[C@@H](O)c1cc(Br)cs1 | 3.7 | IC50 [2]: 190 nM; IC50 [3]: 56 nM
C=CCOc1ccccc1CNCC(O)c1cccc(C(F)(F)F)c1 (stereo not given) | 58 | 
COc1ccccc1CNCC(O)c1cccc(Br)c1 (stereo not given) | 110 | 
OC(CNCc1ccccc1)c1cccc(C(F)(F)F)c1 (stereo not given) | 160 | IC50 [5]: 160 nM; IC50 [6]: No inhibition
OCCOc1ccccc1CNC[C@H](O)c1cc(Br)cs1 | > 1000 | IC50 [2]: > 1000 nM; IC50 [3]: > 1000 nM
OC(CNCc1ccccc1OC(F)F)c1cccc(C(F)(F)F)c1 (stereo not given) | 260 | 
O=C(O)c1ccccc1CNCC(O)c1cccc(C(F)(F)F)c1 (stereo not given) | 2500 | 
OC(CNCc1ccccc1OCc1ccccc1)c1cccc(C(F)(F)F)c1 (stereo not given) | 50 | 
CN(CCO)C(=O)CCCOc1ccccc1CNCC(O)c1cc(Br)cs1 (stereo not given) | 26 | 
COc1ccccc1CNCC(O)c1ccc(C(F)(F)F)cc1 (stereo not given) | > 10000 | 
OC(CNCc1ccccc1OCCN1CCOCC1)c1cc(Br)cs1 (stereo not given) | 18 | 
Oc1ccccc1CNCC(O)c1cccc(C(F)(F)F)c1 (stereo not given) | 100 | 
OC(CNCc1ccccc1OCc1cccnc1)c1cc(Br)cs1 (stereo not given) | 18 | 
COc1ccccc1CNCC(O)c1cccc(OC(F)(F)F)c1 (stereo not given) | 190 | 
OC(CNCc1ccccc1OCc1nc2ccccc2[nH]1)c1cc(Br)cs1 (stereo not given) | 26 | IC50 [2]: 250 nM; IC50 [3]: 150 nM
OC(CNCc1ccccc1OCc1ccccc1)c1cc(Br)cs1 (stereo not given) | 10 | IC50 [2]: 280 nM; IC50 [3]: 1500 nM
CN(CCO)C(=O)CCOc1ccccc1CNCC(O)c1cc(Br)cs1 (stereo not given) | 25 | 

Compound | IC50 [1] [nM] | also measured
COc1ccccc1CNCC(O)c1cc(C(F)(F)F)ccc1C(F)(F)F (stereo not given) | > 10000 | 
NCCOc1ccccc1CNCC(O)c1cc(Br)cs1 (stereo not given) | 220 | 
N#CCOc1ccccc1CNCC(O)c1cc(Br)cs1 (stereo not given) | 49 | 
COc1ccccc1CNCC(O)c1cccc(OCc2ccccc2)c1 (stereo not given) | > 10000 | 
COc1ccccc1CNCC(O)c1cccc(C)c1 (stereo not given) | 110 | 
COc1ccccc1CNCC(O)c1cccc(C(F)(F)F)c1 (stereo not given) | 160 | 
NC(=O)COc1ccccc1CNCC(O)c1cc(Br)cs1 (stereo not given) | 42 | 
COc1ccccc1CNCC(O)c1ccccc1C(F)(F)F (stereo not given) | > 10000 | 
NCCCCOc1ccccc1CNCC(O)c1cc(Br)cs1 (stereo not given) | 22 | 
O=C1c2ccccc2C(=O)N1CCOc1ccccc1CNCC(O)c1cc(Br)cs1 (stereo not given) | 250 | 
CN(CCO)C(=O)COc1ccccc1CNCC(O)c1cc(Br)cs1 (stereo not given) | 110 | 
Cc1ccccc1CNCC(O)c1cccc(C(F)(F)F)c1 (stereo not given) | 790 | 
OC(CNCc1ccccc1OCc1ccccc1)c1cccc(I)c1 (stereo not given) | 32 | 
OCCOc1ccccc1CNCC(O)c1cc(Br)cs1 (stereo not given) | 8 | 
COc1cccc(C(O)CNCc2ccccc2OCc2ccccc2)c1 (stereo not given) | 83 | 
CS(=O)(=O)c1ccc(COc2ccccc2CNCC(O)c2cc(Br)cs2)cc1 (stereo not given) | 26 | 
C=CCOc1ccccc1CNCC(O)c1cc(Br)cs1 (stereo not given) | 18 | 

More lines, main results first:

IC50 [1] [nM] | Compound | also measured
36 | CNC(=O)CNC(=O)CCOc1ccccc1CNCC(O)c1cc(Br)cs1 (stereo not given) | 
120 | OC(CNCc1ccccc1Oc1ccccc1)c1cc(Br)cs1 (stereo not given) | 
16 | OC(CNCc1ccccc1OCc1ccncc1)c1cc(Br)cs1 (stereo not given) | IC50 [4]: 90 µM
32 | CCNC(=O)COc1ccccc1CNCC(O)c1cc(Br)cs1 (stereo not given) | 
69 | O=C1c2ccccc2C(=O)N1CCCCOc1ccccc1CNCC(O)c1cc(Br)cs1 (stereo not given) | 
31 | OC(CNCc1ccccc1OCc1ccccc1)c1cccc(Cl)c1 (stereo not given) | 
43 | O=C(O)CCCOc1ccccc1CNCC(O)c1cc(Br)cs1 (stereo not given) | 
58 | O=C(O)CCOc1ccccc1CNCC(O)c1cc(Br)cs1 (stereo not given) | 
30 | CNC(=O)CNC(=O)CCCOc1ccccc1CNCC(O)c1cc(Br)cs1 (stereo not given) | 
50 | COc1ccccc1CNCC(O)c1cc(Br)cs1 (stereo not given) | 
120 | CNC(=O)CNC(=O)COc1ccccc1CNCC(O)c1cc(Br)cs1 (stereo not given) | 
43 | OC(CNCc1ccccc1OCc1ccccn1)c1cc(Br)cs1 (stereo not given) | 
35 | COCOc1ccccc1CNCC(O)c1cc(Br)cs1 (stereo not given) | 
570 | OCc1cccc(C(O)CNCc2ccccc2OCc2ccccc2)c1 (stereo not given) | 
> 10000 | OC(CNCc1ccccc1OCc1ccccc1)c1cc(C(F)(F)F)cc(C(F)(F)F)c1 (stereo not given) | 
